In ChEMBL document CHEMBL3600302, “A Ligand-Based Drug Design. Discovery of 4-Trifluoromethyl-7,8-pyranocoumarin as a Selective Inhibitor of Human Cytochrome P450 1A2” (J Med Chem, 2015):

Columns and labels:
Cytochrome P450 1A1 = target: T1, Cytochrome P450 1A1 (Homo sapiens, UniProt P04798); assay: Inhibition of human microsomal CYP1A1-dependent ethoxyresorufin-O-deethylase activity by spectrofluorimetric analysis in presence of NADPH regenerating solution
T1 sequence (P04798 whole entry): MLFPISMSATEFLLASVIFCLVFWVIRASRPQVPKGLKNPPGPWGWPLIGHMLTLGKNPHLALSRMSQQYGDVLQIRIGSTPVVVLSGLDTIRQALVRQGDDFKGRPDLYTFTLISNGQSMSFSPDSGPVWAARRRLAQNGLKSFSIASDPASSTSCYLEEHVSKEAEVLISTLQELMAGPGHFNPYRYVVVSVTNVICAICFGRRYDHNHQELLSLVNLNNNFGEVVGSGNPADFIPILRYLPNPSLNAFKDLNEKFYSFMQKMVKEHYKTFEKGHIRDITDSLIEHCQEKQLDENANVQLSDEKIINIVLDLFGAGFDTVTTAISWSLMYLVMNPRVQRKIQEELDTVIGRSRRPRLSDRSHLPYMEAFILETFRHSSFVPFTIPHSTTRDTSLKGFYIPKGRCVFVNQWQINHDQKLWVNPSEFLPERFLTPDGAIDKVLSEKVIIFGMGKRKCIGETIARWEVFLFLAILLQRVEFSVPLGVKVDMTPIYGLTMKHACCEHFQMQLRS
Summary of the method: (§1)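 Microsomal P450 (final 5 nM) in 0.1 M potassium phosphate pH 7.6 with MgCl2 at 37 °C. Substrate final 5 µM: ethoxyresorufin for 1A1/1B1, methoxyresorufin for 1A2. […] Ki was taken as the x-intercept of Dixon plots (1/v0 vs [I]). Mean ± SD of three independent experiments. Selectivity ratios are ratios of these Ki.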

Homo sapiens [1] = species on record: Homo sapiens; assay: Selectivity ratio of Ki for human microsomal CYP1A1 to Ki for human microsomal CYP1A2; summary of the method: as §1
Cytochrome P450 1A2 [2] = target: T2, Cytochrome P450 1A2 (Homo sapiens, UniProt P05177); assay: Inhibition of CYP1A2-dependent methoxyresorufin-O-demethylase activity in human HepG2 cells at > 10^-6 M preincubated for 24 hrs followed by substrate addition measured at 10, 30, 60 mins by fluorescence assay; assay type: cell-based; settings: hepg2, 1 h
T2 sequence (P05177 whole entry): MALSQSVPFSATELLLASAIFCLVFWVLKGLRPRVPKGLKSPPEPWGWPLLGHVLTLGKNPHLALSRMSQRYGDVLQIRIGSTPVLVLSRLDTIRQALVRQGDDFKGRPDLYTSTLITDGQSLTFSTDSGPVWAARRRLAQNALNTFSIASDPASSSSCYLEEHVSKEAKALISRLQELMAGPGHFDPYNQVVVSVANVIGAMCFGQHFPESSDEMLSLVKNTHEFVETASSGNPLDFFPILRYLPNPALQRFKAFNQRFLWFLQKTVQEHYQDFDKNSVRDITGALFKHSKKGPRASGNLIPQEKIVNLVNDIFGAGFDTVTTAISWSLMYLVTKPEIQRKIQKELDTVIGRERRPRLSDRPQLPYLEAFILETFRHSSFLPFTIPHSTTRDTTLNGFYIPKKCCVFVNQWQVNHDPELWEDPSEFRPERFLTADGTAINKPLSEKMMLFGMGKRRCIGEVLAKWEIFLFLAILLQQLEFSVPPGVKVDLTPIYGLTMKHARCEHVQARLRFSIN
Summary of the method: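 HepG2 cells (DMEM, 10% FBS, 37 °C, 5% CO2), 2 × 10^5 per well, plated overnight. Exposed 24 h to compound at final 10^-4 to 10^-7 M in DMSO. 10^-5 M βNF positive control, DMSO blank. Then washed with PBS and given medium with 5 × 10^-6 M methoxyresorufin. Resorufin fluorescence (ex 535/em 585 nm) read at 10, 30, 60 min. Triplicate, three independent experiments, unpaired t test.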

Homo sapiens [3] = species on record: Homo sapiens; assay: Selectivity ratio of Ki for human microsomal CYP1B1 to Ki for human microsomal CYP1A2; summary of the method: as §1
[4] = target: T3, Aryl hydrocarbon receptor (Homo sapiens, UniProt P35869); assay: Activation of human AhR expressed in Saccharomyces cerevisiae MYA-3637 assessed as upregulation of cytochrome P450 expression at <10^-6 M by LacZ reporter assay; assay type: ADME
T3 sequence (P35869 whole entry): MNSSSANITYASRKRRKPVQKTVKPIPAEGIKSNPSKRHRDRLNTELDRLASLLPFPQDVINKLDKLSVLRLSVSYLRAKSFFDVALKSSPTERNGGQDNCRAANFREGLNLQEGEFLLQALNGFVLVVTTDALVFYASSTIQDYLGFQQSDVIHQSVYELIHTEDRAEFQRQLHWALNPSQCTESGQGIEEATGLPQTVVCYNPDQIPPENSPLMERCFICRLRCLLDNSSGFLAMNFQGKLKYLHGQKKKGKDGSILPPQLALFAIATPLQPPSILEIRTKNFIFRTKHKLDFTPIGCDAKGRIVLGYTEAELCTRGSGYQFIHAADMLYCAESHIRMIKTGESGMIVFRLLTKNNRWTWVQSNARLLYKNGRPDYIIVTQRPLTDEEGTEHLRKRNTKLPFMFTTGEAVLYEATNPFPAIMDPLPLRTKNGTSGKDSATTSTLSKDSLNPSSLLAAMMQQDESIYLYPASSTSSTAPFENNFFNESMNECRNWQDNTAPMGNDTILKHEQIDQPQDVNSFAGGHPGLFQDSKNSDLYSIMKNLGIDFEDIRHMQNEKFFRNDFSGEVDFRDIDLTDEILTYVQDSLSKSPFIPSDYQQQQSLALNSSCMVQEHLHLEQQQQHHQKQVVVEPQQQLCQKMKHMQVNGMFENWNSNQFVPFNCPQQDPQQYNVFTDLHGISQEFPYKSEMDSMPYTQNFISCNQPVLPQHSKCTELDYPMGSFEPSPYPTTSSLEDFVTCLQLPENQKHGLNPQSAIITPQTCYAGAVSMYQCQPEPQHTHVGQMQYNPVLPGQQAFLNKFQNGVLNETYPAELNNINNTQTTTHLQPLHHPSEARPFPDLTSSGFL
Summary of the method: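 Yeast with integrated human AhR (GAL promoter) and lacZ reporter plasmid, grown on tryptophan-free synthetic minimal medium with galactose instead of glucose. Compounds in DMSO (1% v/v final) added to overnight culture in quadruplicate and left until next day. Abs600 read, then lysis buffer with sarcosyl, DTT and ONPG added. Abs405/Abs600 taken as activation. 10^-8 M βNF positive control. At least three repeats.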

HepG2 = assay: Cytotoxicity against human HepG2 cells assessed as cell viability up to 10^-5 M after 72 hrs by MTT assay; assay type: cell-based; settings: hepg2, 72 h
Cytochrome P450 1A2 [5] = target: T2, Cytochrome P450 1A2; assay: Time-dependent inhibition of human microsomal CYP1A2-dependent methoxyresorufin-O-demethylase activity by spectrofluorimetric analysis in presence of NADPH regenerating solution
Summary of the method: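 1A2 MROD run with NADPH at 0.0125, 0.025, 0.05 and 0.1 µM inhibitor, product monitored continuously over 6 min. Activity at different times came from first derivatives of product curves, expressed as % of control remaining. KI and limiting kinact were derived from the resulting linear plot.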

Cytochrome P450 1B1 = target: T4, Cytochrome P450 1B1 (Homo sapiens, UniProt Q16678); assay: Inhibition of human microsomal CYP1B1-dependent ethoxyresorufin-O-deethylase activity by spectrofluorimetric analysis in presence of NADPH regenerating solution
T4 sequence (Q16678 whole entry): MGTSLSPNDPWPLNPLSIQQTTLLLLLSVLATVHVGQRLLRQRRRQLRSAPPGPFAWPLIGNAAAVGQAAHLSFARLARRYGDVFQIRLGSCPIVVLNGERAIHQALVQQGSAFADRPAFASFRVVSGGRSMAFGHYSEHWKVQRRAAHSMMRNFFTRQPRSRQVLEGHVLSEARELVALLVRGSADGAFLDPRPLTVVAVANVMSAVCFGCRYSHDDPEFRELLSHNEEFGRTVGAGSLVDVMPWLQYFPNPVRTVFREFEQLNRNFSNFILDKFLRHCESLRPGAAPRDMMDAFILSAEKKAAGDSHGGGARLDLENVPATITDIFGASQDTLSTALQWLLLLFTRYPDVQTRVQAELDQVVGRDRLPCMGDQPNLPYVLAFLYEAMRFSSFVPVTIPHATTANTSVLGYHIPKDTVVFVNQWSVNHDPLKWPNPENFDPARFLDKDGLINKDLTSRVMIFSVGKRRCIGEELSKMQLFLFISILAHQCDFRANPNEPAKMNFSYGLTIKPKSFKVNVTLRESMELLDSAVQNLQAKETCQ
Summary of the method: (§2)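 Microsomal P450 (final 5 nM) in 0.1 M potassium phosphate pH 7.6 with MgCl2 at 37 °C. Substrate final 5 µM: ethoxyresorufin for 1A1/1B1, methoxyresorufin for 1A2. Ki was taken as the x-intercept of Dixon plots (1/v0 vs [I]). Mean ± SD of three independent experiments. Selectivity ratios are ratios of these Ki.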

Cytochrome P450 1A2 [6] = target: T2, Cytochrome P450 1A2; assay: Inhibition of human microsomal CYP1A2-dependent methoxyresorufin-O-demethylase activity by spectrofluorimetric analysis in presence of NADPH regenerating solution; summary of the method: as §2

SMILES: O=c1cc(C(F)(F)F)c2ccc3c(c2o1)C=CCO3
- Ki (Cytochrome P450 1A1): 60.6 µM
- Ratio Ki (Homo sapiens [1]): 155
- inhibition (INH) (Cytochrome P450 1A2 [2]): Active
- Ratio Ki (Homo sapiens [3]): 52
- Activity [4]: Not Active
- Activity (HepG2): Non-toxic
- TDI (Cytochrome P450 1A2 [5]): Not Active
- Ki (Cytochrome P450 1B1): 20.4 µM
- Ki (Cytochrome P450 1A2 [6]): 0.39 µM
